Data reported in ChEMBL document CHEMBL3734738, “A structure-activity relationship of non-peptide macrocyclic histone deacetylase inhibitors and their anti-proliferative and anti-inflammatory activities” (Bioorg Med Chem, 2015).

Legend:
Histone deacetylase 8 = molecular target: T1, Histone deacetylase 8 (Homo sapiens, UniProt Q9BY41); test: Inhibition of recombinant HDAC8 (unknown origin) expressed in Escherichia coli BL21(DE3) after 60 mins using trichostatin A by label-free mass spectrometry-based SAMDI assay
T1 sequence (Q9BY41 whole entry): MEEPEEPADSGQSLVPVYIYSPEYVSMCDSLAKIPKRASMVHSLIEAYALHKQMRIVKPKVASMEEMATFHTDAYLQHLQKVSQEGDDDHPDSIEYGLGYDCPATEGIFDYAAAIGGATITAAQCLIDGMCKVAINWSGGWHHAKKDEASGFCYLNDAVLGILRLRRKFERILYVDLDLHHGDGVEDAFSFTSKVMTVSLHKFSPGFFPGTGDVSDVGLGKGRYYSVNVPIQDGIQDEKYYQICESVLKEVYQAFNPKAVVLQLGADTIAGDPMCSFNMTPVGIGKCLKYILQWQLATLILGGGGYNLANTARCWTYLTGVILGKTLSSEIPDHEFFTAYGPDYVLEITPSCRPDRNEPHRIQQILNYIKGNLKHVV

A549 = test: Cytotoxicity against human A549 cells after 72 hrs by MTS assay; assay type: functional, cell-based; conditions: a549
Outline: (§1)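 Cells kept in DMEM with 10% FBS and 1% penicillin-streptomycin, seeded in 96-well plates for 24 h, then exposed to a range of drug concentrations for 72 h at 0.1% DMSO; viability read by MTS assay per manufacturer's protocol.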

Histone deacetylase 1 = Histone deacetylase 1 (Homo sapiens, UniProt Q13547); test: Inhibition of recombinant HDAC1 (unknown origin) expressed in Escherichia coli BL21(DE3) after 60 mins using trichostatin A by label-free mass spectrometry-based SAMDI assay
Sequence of Histone deacetylase 1 (Q13547 whole entry): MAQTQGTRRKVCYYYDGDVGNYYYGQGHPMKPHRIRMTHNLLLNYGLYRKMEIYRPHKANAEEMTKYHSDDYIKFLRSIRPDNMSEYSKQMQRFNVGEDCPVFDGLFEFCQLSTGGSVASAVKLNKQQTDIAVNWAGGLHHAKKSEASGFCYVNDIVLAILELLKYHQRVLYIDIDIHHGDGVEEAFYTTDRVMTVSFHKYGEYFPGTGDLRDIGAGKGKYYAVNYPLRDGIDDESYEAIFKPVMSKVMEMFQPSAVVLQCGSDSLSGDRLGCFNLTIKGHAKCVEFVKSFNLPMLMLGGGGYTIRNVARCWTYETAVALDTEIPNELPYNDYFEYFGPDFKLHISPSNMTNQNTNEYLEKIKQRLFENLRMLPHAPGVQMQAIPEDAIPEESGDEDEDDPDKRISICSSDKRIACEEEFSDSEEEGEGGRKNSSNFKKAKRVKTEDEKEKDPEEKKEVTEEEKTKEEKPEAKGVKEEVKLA

[1] = molecular target: T2, Protein deacetylase HDAC6 (Homo sapiens, UniProt Q9UBN7); test: Inhibition of recombinant HDAC6 (unknown origin) expressed in Escherichia coli BL21(DE3) after 60 mins using trichostatin A by label-free mass spectrometry-based SAMDI assay
T2 sequence (Q9UBN7 whole entry): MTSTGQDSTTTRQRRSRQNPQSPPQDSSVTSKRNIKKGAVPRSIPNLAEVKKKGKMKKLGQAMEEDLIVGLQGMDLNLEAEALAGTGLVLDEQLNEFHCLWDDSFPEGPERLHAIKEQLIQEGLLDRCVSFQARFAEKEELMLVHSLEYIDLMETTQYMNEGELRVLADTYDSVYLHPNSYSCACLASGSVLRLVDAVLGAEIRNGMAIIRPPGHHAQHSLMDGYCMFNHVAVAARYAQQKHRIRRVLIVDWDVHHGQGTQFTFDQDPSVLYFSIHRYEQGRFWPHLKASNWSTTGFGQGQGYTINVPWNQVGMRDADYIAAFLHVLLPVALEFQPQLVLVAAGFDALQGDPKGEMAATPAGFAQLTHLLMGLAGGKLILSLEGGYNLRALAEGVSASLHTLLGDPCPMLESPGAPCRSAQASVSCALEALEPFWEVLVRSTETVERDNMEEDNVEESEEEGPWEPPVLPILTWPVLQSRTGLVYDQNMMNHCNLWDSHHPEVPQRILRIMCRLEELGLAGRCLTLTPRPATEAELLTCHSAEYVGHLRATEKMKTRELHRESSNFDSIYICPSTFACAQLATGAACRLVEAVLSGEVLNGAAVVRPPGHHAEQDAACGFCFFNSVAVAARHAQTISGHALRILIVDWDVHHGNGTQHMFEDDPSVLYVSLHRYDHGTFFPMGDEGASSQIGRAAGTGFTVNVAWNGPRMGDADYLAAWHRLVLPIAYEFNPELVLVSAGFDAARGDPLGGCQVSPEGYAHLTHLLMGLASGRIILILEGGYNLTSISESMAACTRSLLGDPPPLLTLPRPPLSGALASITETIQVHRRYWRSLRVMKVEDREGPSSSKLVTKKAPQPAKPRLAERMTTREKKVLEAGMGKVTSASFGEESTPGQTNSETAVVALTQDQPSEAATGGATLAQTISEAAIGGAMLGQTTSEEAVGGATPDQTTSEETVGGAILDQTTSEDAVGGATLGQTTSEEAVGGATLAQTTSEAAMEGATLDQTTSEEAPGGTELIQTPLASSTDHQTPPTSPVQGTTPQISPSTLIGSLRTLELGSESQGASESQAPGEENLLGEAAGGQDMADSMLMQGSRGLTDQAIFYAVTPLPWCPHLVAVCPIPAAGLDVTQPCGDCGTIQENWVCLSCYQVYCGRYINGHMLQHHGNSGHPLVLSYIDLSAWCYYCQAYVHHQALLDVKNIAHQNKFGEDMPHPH

MCF7 = test: Cytotoxicity against human MCF7 cells after 72 hrs by MTS assay; assay type: functional, cell-based; conditions: mcf7; outline: as §1
[2] = Inhibition of NTHi-induced NF-kappaB activation in human BEAS-2B cells treated 1 hr before NTHi stimulation measured after 5 hrs by luciferase assay; assay type: cell-based; conditions: Homo sapiens, BEAS-2B; read-out: IC50
Homo sapiens = species on record: Homo sapiens; conditions: at 1 µM

Row | SMILES | IC50 (Histone deacetylase 8) | IC50 (A549) | IC50 (Histone deacetylase 1) | IC50 [1] | IC50 (MCF7) | IC50 [2] | Imax (Homo sapiens)
1 | CC[C@@H]1OC(=O)[C@H](C)[C@@H](O[C@@H]2C[C@](C)(OC)[C@H](O)[C@@H](C)O2)[C@@H](C)[C@@H](O[C@@H]2O[C@H](C)C[C@H](N(C)Cc3ccccc3-c3cn(CCCCCCC(=O)NO)nn3)[C@H]2O)[C@](C)(O)C[C@@H](C)CN(C)[C@H](C)[C@@H](O)[C@]1(C)O | 1280 nM | Not Active | 923 nM | 30.9 nM | Not Active |  | 
2 | CC[C@H]1OC(=O)[C@H](C)[C@@H](O[C@@H]2C[C@](C)(OC)[C@@](O)(CN(C)Cc3ccc(-c4cn(CCCCCC(=O)NO)nn4)cc3)[C@@H](C)O2)[C@@H](C)[C@@H](O[C@H]2O[C@@H](C)C[C@@H](N(C)C)[C@@H]2O)[C@](C)(OC)C[C@@H](C)C(=O)[C@H](C)[C@H](O)[C@]1(C)O | 985 nM |  | 652 nM | 5.89 nM |  | 785 nM | 50.7%
3 | CC[C@H]1OC(=O)[C@H](C)C(=O)[C@H](C)[C@@H](O[C@@H]2O[C@H](C)C[C@H](N(C)Cc3ccccc3-c3cn(CCCCCCC(=O)NO)nn3)[C@H]2O)[C@@](C)(OC)C[C@@H](C)C2=NCCN3C(=O)O[C@@]1(C)[C@H]3[C@H]2C | 2450 nM | Not Active | > 10000 nM | 75.4 nM | Not Active |  | 
4 | CC[C@@H]1OC(=O)[C@@H](C)[C@H](O[C@H]2C[C@@](C)(OC)[C@@H](O)[C@H](C)O2)[C@@H](C)[C@H](O[C@H]2O[C@@H](C)C[C@@H](N(C)C)[C@@H]2O)[C@](C)(O)C[C@H](C)CN(Cc2ccc(-c3cn(CCCCC(=O)NO)nn3)cc2)[C@H](C)[C@H](O)[C@@]1(C)O | > 10000 nM | Not Active | 2550 nM | 24.5 nM | Not Active |  | 
5 | CC[C@@H]1OC(=O)[C@H](C)[C@@H](O[C@@H]2C[C@](C)(OC)[C@@](O)(CN(C)Cc3ccc(-c4cn(CCCCCC(=O)NO)nn4)cc3)[C@@H](C)O2)[C@@H](C)[C@@H](O[C@@H]2O[C@H](C)C[C@H](N(C)C)[C@H]2O)[C@](C)(O)C[C@@H](C)CN(C)[C@H](C)[C@@H](O)[C@]1(C)O | 786 nM |  | 203 nM | 31.9 nM |  | 368 nM | 46.1%
6 | CC[C@H]1OC(=O)[C@@H](C)[C@H](O[C@H]2C[C@@](C)(OC)[C@](O)(CN(C)Cc3ccc(-c4cn(CCCCCCC(=O)NO)nn4)cc3)[C@H](C)O2)[C@H](C)[C@H](O[C@H]2O[C@@H](C)C[C@@H](N(C)C)[C@@H]2O)[C@@](C)(O)C[C@H](C)CN(C)[C@@H](C)[C@H](O)[C@@]1(C)O | 817 nM | Not Active | 50.4 nM | 31.3 nM | Not Active |  | 
7 | CC[C@@H]1OC(=O)[C@@H](C)[C@H](O[C@H]2C[C@@](C)(OC)[C@@H](O)[C@H](C)O2)[C@H](C)[C@H](O[C@@H]2O[C@H](C)C[C@H](N(C)Cc3ccc(-c4cn(CCCCC(=O)NO)nn4)cc3)[C@H]2O)[C@@](C)(OC)C[C@H](C)C(=O)[C@@H](C)[C@@H](O)[C@@]1(C)O | 877 nM |  | 4870 nM | 120 nM |  |  | 
8 | CC[C@@H]1OC(=O)[C@H](C)[C@@H](O[C@@H]2C[C@](C)(OC)[C@@](O)(CN(C)Cc3ccc(-c4cn(CCCC(=O)NO)nn4)cc3)[C@@H](C)O2)[C@@H](C)[C@@H](O[C@@H]2O[C@H](C)C[C@H](N(C)C)[C@H]2O)[C@](C)(O)C[C@@H](C)CN(C)[C@H](C)[C@@H](O)[C@]1(C)O | 1180 nM |  | > 10000 nM | 181 nM |  |  | 
9 | CC[C@@H]1OC(=O)[C@H](C)[C@@H](O[C@@H]2C[C@](C)(OC)[C@H](O)[C@@H](C)O2)[C@@H](C)[C@@H](O[C@@H]2O[C@H](C)C[C@H](N(C)Cc3ccc(-c4cn(CCCCC(=O)NO)nn4)cc3)[C@H]2O)[C@](C)(O)C[C@@H](C)CN(C)[C@H](C)[C@@H](O)[C@]1(C)O | 5380 nM |  | 1650 nM | 145 nM |  |  | 
10 | CC[C@H]1OC(=O)[C@H](C)C(=O)[C@H](C)[C@@H](O[C@@H]2O[C@H](C)C[C@H](N(C)Cc3ccc(-c4cn(CCCC(=O)NO)nn4)cc3)[C@H]2O)[C@@](C)(OC)C[C@@H](C)C2=NCCN3C(=O)O[C@@]1(C)[C@H]3[C@H]2C | 2240 nM |  | > 10000 nM | 194 nM |  |  | 
11 | CC[C@@H]1OC(=O)[C@@H](C)[C@H](O[C@H]2C[C@@](C)(OC)[C@@H](O)[C@H](C)O2)[C@H](C)[C@H](O[C@@H]2O[C@H](C)C[C@H](N(C)Cc3ccc(-c4cn(CCC(=O)NO)nn4)cc3)[C@H]2O)[C@@](C)(OC)C[C@H](C)C(=O)[C@@H](C)[C@@H](O)[C@@]1(C)O | 2450 nM |  | > 10000 nM | 919 nM |  |  | 
12 | CC[C@H]1OC(=O)[C@@H](C)[C@H](O[C@H]2C[C@@](C)(OC)[C@@H](O)[C@H](C)O2)[C@H](C)[C@H](O[C@H]2O[C@@H](C)C[C@@H](N(C)Cc3ccc(-c4cn(CCCC(=O)NO)nn4)cc3)[C@@H]2O)[C@@](C)(O)C[C@H](C)CN(C)[C@@H](C)[C@H](O)[C@@]1(C)O | > 10000 nM | Not Active | > 10000 nM | 106 nM | Not Active |  | 
13 | CC[C@H]1OC(=O)[C@@H](C)[C@H](O[C@H]2C[C@@](C)(OC)[C@@H](O)[C@H](C)O2)[C@H](C)[C@H](O[C@H]2O[C@@H](C)C[C@@H](N(C)Cc3ccc(-c4cn(CCC(=O)NO)nn4)cc3)[C@@H]2O)[C@@](C)(O)C[C@H](C)CN(C)[C@@H](C)[C@H](O)[C@@]1(C)O | > 10000 nM |  | > 10000 nM | 2170 nM |  |  | 
14 | CC[C@@H]1OC(=O)[C@@H](C)[C@H](O[C@H]2C[C@@](C)(OC)[C@](O)(CN(C)Cc3ccc(-c4cn(CCC(=O)NO)nn4)cc3)[C@H](C)O2)[C@H](C)[C@H](O[C@@H]2O[C@H](C)C[C@H](N(C)C)[C@H]2O)[C@@](C)(OC)C[C@H](C)C(=O)[C@@H](C)[C@@H](O)[C@@]1(C)O | 10200 nM |  | > 10000 nM | 3560 nM |  |  | 
15 | CC[C@H]1OC(=O)[C@@H](C)[C@H](O[C@@H]2C[C@](C)(OC)[C@@](O)(CN(C)Cc3ccc(-c4cn(CC(=O)NO)nn4)cc3)[C@@H](C)O2)[C@H](C)[C@H](O[C@H]2O[C@@H](C)C[C@@H](N(C)C)[C@@H]2O)[C@@](C)(O)C[C@H](C)CN(C)[C@@H](C)[C@H](O)[C@@]1(C)O | 4510 nM |  | > 10000 nM | > 10000 nM |  |  | 
16 | CC[C@@H]1OC(=O)[C@@H](C)[C@H](O[C@H]2C[C@@](C)(OC)[C@](O)(CN(C)Cc3ccc(-c4cn(CC(=O)NO)nn4)cc3)[C@H](C)O2)[C@H](C)[C@H](O[C@@H]2O[C@H](C)C[C@H](N(C)C)[C@H]2O)[C@@](C)(OC)C[C@H](C)C(=O)[C@@H](C)[C@@H](O)[C@@]1(C)O | 7120 nM |  | > 10000 nM | 5350 nM |  |  | 
17 | CC[C@H]1OC(=O)[C@H](C)C(=O)[C@H](C)[C@@H](O[C@@H]2O[C@H](C)C[C@H](N(C)Cc3ccc(-c4cn(CCCCCC(=O)NO)nn4)cc3)[C@H]2O)[C@@](C)(OC)C[C@@H](C)C2=NCCN3C(=O)O[C@@]1(C)[C@H]3[C@H]2C | 2030 nM |  | 73.1 nM | 8.9 nM |  |  | 
